Results as given in the EternaBench riboswitch data.

Tested on: MS2 coat protein
Assay: apparent Kd, MS2 coat protein; higher = weaker binding; RNA-MaP array; FMN 200 µM where present
Summary of the method: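 Designs were transcribed by stalled E. coli RNA polymerase on Illumina sequencing-chip clusters. They were titrated with SNAP-549-labelled MS2 coat protein from 0.7 or 1.5 nM, doubling to 3 µM, without and then with constant ligand. Buffer: 100 mM Tris-HCl pH 7.5, 80 mM KCl, 4 mM MgCl2, BSA, DTT, yeast tRNA, Tween-20. Green signal was normalised to red-channel RNA signal and control-cluster median Fmax. Apparent Kd is the median of filtered per-cluster binding-curve fits.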

[1] = designed as: OFF switch for flavin mononucleotide, no ligand
[2] = ligand present: flavin mononucleotide, designed as: OFF switch for flavin mononucleotide
[3] = designed as: ON switch for flavin mononucleotide, no ligand
[4] = ligand present: flavin mononucleotide, designed as: ON switch for flavin mononucleotide

Row | Sequence | apparent Kd [1] [nM] | apparent Kd [2] [nM] | apparent Kd [3] [nM] | apparent Kd [4] [nM]
1 | UGCCUGAGGCAAAGCUUUAGGUAUACAUGAGGAUCACCCAUGUAGGAUAUGGUAGGCUUUGCUUACCAGAAGGACAUGUUAAUU | 19.8 | 54.6 |  | 
2 | CUGGUUGUCGAGGAUAUGUCCCGGCUCGCAGUCGCAGAAGGCGACACAUGAGGAUCACCCAUGUCGGUUCGCGU | 13.8 | 13.3 |  | 
3 | CUGUGAUGGAUCCAGAAUUACAACAUGAGGAUCACCCAUGUGCAGGAUAUCGGGUUGAUAGGCGCCGAGAAGGGUAUAAUCACG | 110 | 105 |  | 
4 | UUACAUACAAAGUUACAUGAGGAUCACCCAUGUUUAUUGGGAAGAAGGGUAACAGUAUUACAUAUAUAGGAUAUUUCACAAUUG |  |  | 333 | 181
5 | CGGUCGAUGUAAGGAUAUCGACUGGAUAACAGUCGAGAAGGUACAUGAGGAUCACCCAUGUAAUCCUAAUAAUAAUAACGACCG | 12.6 | 18 |  | 
6 | AACCUAGUCAUAGGAUAUACAGGCAAAGCCAAAGUAGAAGGAUGACACAUGAGGAUCACCCAUGUGGUCCUUGAACAAAAUAAC | 27 | 196 |  | 
7 | CUGCGGGCCAUAGGAUAUGCGCAGAAUUAGCAAGCAGAAGGGUGGAUCGUACAAUAAUAACUACAUGAGGAUCACCCAUGUGCU |  |  | 235 | 56.1
8 | GGAAACUACGAGAAGGACAUGUGGUCCUUCAGUUACAUGAGGAUCACCCAUGUAGGAUAUCGUAGUUUCAGGAUCGUGAGAUCG | 35.6 | 9.39 |  | 
9 | GGAUAGGACAGAGGAUAUACGUGCUAGAGAUAUUAGCAAAAUUUCCUCACAUGAGGAUCACCCAUGUAGAAGGCUGUCCUAUCG | 19.4 | 328 |  | 
10 | AUUAGUAUCUAGGAUAUCUAGUACAUAGUAUCUAGAGAAGGAGAUACAUGAGGAUCACCCAUGUUCUGUGUUCU | 27.2 | 64.5 |  | 
11 | AGUAUGCGAGGAUAUACAUGAGGAUCACCCAUGUGAGAGAUAAAAGUGAGAAAGACAAGUAGAAGGCGCGUACA | 61.9 | 451 |  | 
12 | AAGUAGGUAGGAUAUGCAUAGAUACAGAUUCAUGUGGAACUACAUGAGGAUCACCCAUGUAGAAGGACCUAAUA | 21.1 | 29.6 |  | 
13 | GUCUCAGCUGAGGAUAUAUUCUCCCUUGAGGGAAUAGAAGGCAGUACAUGAGGAUCACCCAUGUGGUUCGUUUG | 122 | 327 |  | 
14 | AUCUAGUCAGGAUAUACGAACCGAUGAAUCGGACGGAACGAACAUGAGGAUCACCCAUGUAGAAGGGACACUCA | 162 | 163 |  | 
15 | UUGGUAUUUGUAGGAUAUCUGUCGCCACCGUGUGGAGAAGGACGAACAUGAGGAUCACCCAUGUAUCAUGGUGUGGGCUUUGUU | 757 | 710 |  | 
16 | AAGUAUAAGGGCAUUAAACAUGAGGAUCACCCAUGUACAAUAGAGGAUAUGCAUUUCGGUUUAGAGUAGAAGGUUAGAGAAUAU | 27.6 | 33.7 |  | 
17 | AAUUUGUGAAAAUUACAUGAGGAUCACCCAUGUUAGGGAAUGCAGGAUAUGUGGAAUAUUAUUUAACAGAAGGGCAAUAAUUUU |  |  | 56.3 | 41.6
18 | AAUUUACAGGGAGGAUAUACAUGAGGAUCACCCAUGUAAUCAUAUGAUAUUUUUUUUGUAUGAGUGUAGAAGGCCCAAAUAAAA | 9.32 | 11.1 |  | 
19 | GGUGAAUGAACAUGAGGAUCACCCAUGUACAGGAAACUGAAUGAGGAUAUCCAUAGCAAAGCUAUGGAGAAGGCAUGGGUCACC |  |  | 302 | 99.8
20 | UUAUACAUUCGAGGAUAUCGGAGAGAGAUCAUUCGAGAAGGCGAUUCAUGAUGUAUUAUCCUGGACAUGAGGAUCACCCAUGUA |  |  | 101 | 68.1
21 | AGCUGGUGACAGCAAGAAACUUCACAUGAGGAUCACCCAUGUAGAAGGCUGUACGGUUACCGUACAGAGGAUAUACAUUGAAGA | 5.59 | 8.63 |  | 

Row | Sequence | apparent Kd [1] [nM] | apparent Kd [2] [nM] | apparent Kd [3] [nM] | apparent Kd [4] [nM]
22 | AAGUCGCUAGGAGGAUAUACAUGAUCUCACACAUGUACCGCUCACGCCACAUGAGGAUCACCCAUGUAGAAGGCCUAGAGAGGU | 23.4 | 62.4 |  | 
23 | UAAUUAAGUGUGAGGAUAUGCUGGUCCUUGGAUCAGCAGAAGGCACAUGAGGAUCACCCAUGUAAUAUAUUUAU | 97.4 | 493 |  | 
24 | GUAGCUAUCGGAGGAUAUUCAUACCGGAAACGGACAUGAGGAUCACCCAUGUAGCGAAAGCCUUGGGAGAAGGCCGAUAGCUAC |  |  | 919 | 103
25 | ACAAUGUUAGGAUAUCUGAGAAUUAGUCUCGACUAGUCGAAGGAGAAGGAACAUGAGGAUCACCCAUGUAGAUC | 43.4 | 275 |  | 
26 | AGGCGAGUAGGAUAUGCGUAUUUACAGGAAAGCUGGAUGGUACAUGAGGAUCACCCAUGUAGAAGGGCUCUGAA | 21.2 | 19.4 |  | 
27 | AAUUCAAACAGAGGAUAUUGUUUAUCUCUAUUGCAAGAAGGCUGAUCUUACUACUUACUUAUGAAACAUGAGGAUCACCCAUGU |  |  | 36.6 | 31.8
28 | AACUAAGUAUUAAUGGUGUCUGACAGAAGGCAAUAGGUUGUGACCGACAUGAGGAUCACCCAUGUUGAGGAUAUGUCUAGCUAC | 44.7 | 308 |  | 
29 | AACCUAUUACAGAAGGCCAGCUACAUGAGGAUCACCCAUGUCGAGUCAUGGAGGAUAUGUAGUAACCUGCACGCGGGCGGAUAC |  |  | 50.7 | 7.18
30 | GAAGUUGGUAGGCCCUCGGAACAUGAGGAUCACCCAUGUAAGGAGGAUAUGCCCGGUACCCGCUGGCAGAAGGCCUUAUAAGAA | 11.1 | 68.8 |  | 
31 | AGCCAAGCAGGAUAUGCACGUAAUAACAUGAGGAUCACCCAUGUGACCGAUUUAUAUUCUGCAGAAGGGCUUGGAU | 29 | 118 |  | 
32 | GCUAUCGAACAGAAGGGACCGCGGCCGUGGCGGUCAGGAUAUGUAUGCAGUAGUGCCUACAUGAGGAUCACCCAUGUCCGCCGC |  |  | 629 | 218
33 | AGUGUCAUCCAGAAGGCCUCAUUACAUGAGGAUCACCCAUGUAAUCGUGGGAGGAUAUGGAUGAUACAGCUACGUUUCGUAGCA |  |  | 7.42 | 4.65
34 | GACUCGAAUGUAGGAUAUGCUGAGGAUAACUCAGCAGAAGGACAUGAGGAUCACCCAUGUAAAUGAGUGAAUAAUAAACGAGUC | 1400 | 129 |  | 
35 | UACCGCUCUGAAGGAUAUCCACUGGGAUGCUGGAUGUAUGAGCGUACAUGAGGAUCACCCAUGUAGGAGAAGGUCAGGCAUUCC | 5.8 | 7.84 |  | 
36 | GGUCGUCACAUUAACAUGAGGAUCACCCAUGUCAAAAGACAUGAGGAUAUGCAUCCUAAUUGGAUGCAGAAGGCAUGGACGACC |  |  | 507 | 32.7
37 | GGUACCAACACAGGAUAUGCUAUCCUUUGGGUAGCAGAAGGGUGAAACAUGAGGAUCACCCAUGUGGUGCCACCCGGUGACGGG |  |  | 1180 | 89.2
38 | ACGGCAAUCACAGGAUAUGGUUACAUGAGGAUCACCCAUGUCUAGGGUCUAAUUAGGUAUAACUACCAGAAGGGUGAAGGCCUA | 97.1 | 80.1 |  | 
39 | UGUCGGAGCAGAGGAUAUUACAUGAGGAUCACCCAUGUAUGAACCAAUAGCUGGAAACAGCAAUGUAAGAAGGGUGCUCCGACA | 6.09 | 13.2 |  | 
40 | UUACUAUUACAGAAGGUUAAAUAAUAUAUAAAUGAAGGAUAUGUGACAUGAGGAUCACCCAUGUUUCACCCACAUGAGGAUCAU | 8.62 | 7.41 |  | 
41 | GAUCCUUCUGUUAGGAUAUGCUUUGGGCUUUCGCAGCAGAAGGAACAUGAGGAUCACCCAUGUCCGAUGCCGUC | 77.5 | 81.3 |  | 
